Structures are written as SMILES.

Experiment [1] has as its system Plasmodium falciparum falcipain proteases. The note with it: cited from earlier work.
Experiment [2] concerns the target T1, cathepsin L (Homo sapiens, UniProt P07711). Put plainly: Reversibility: preincubation-dilution experiment. The note with it: preincubation-dilution and activity-probe experiments. In kind it is biochemical. Put shortly: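 Preincubation-dilution test: cathepsin L at 100-fold final assay concentration was incubated 30 min with a concentrated test compound in 2 µL. The mix was then diluted 100-fold into assay buffer containing 10 µM Z-FR-AMC, 200 µL final. AMC release was monitored continuously in kinetic mode for 2 h. Activity was compared against a vehicle control.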

Experiment [3] deals with T1, cathepsin L. Description: Cathepsin L inhibition assay. In kind it is biochemical. The settings on record: for Selectivity Index: IC50 of assayed protease / IC50 cathepsin L. Put shortly:
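Recombinant human cathepsin L (3.0 ng/mL) with 20 µM Z-Phe-Arg-AMC in 50 mM sodium acetate, 100 mM NaCl, 1.0 mM EDTA, 4 mM DTT, pH 5.5, at 25 °C. Fluorescence read at 365/450 nm. Dose-response was […], 3-fold, 333–0.46 nM, in triplicate, with immediate mixing or 30 min enzyme–inhibitor preincubation. Data were scaled to E-64-c/DMSO controls and fitted to a four-parameter logistic model for IC50. Selectivity index = IC50 of the assayed protease / IC50 of cathepsin L for each condition.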

The target in a further experiment is human cathepsin H (Homo sapiens, UniProt P09668). Put plainly: Selectivity: cathepsin H inhibition. The format is biochemical. The settings on record: at the highest assay concentrations. The essentials:
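Human cathepsin H (50 ng/mL) in 50 mM potassium phosphate, 3 mM cysteine, 1 mM EDTA, pH 6.4, with 200 µM Arg-AMC substrate. Dose-response ran with 0 min and 30 min enzyme–inhibitor preincubation, otherwise as for the cathepsin L assay, in technical triplicate.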

Experiment [4] addresses T1, cathepsin L. Description: Active-site directed probe. In kind it is binding. The settings on record: 30 min preincubation; enzyme 100 nM. The essentials:
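Test compound in a 6-point, 3-fold serial dilution (10% DMSO) was preincubated 30 min at room temperature with recombinant human cathepsin L in 100 mM sodium acetate, 1.0 mM EDTA, 4 mM DTT, pH 5.5. CLIK-148 and DMSO served as controls. Biotinylated epoxide probe DCG-04 (10 µM stock) was added for 30 min at room temperature. Samples were denatured at 70 °C for 5 min, run on 12% Bis-Tris SDS-PAGE and blotted to nitrocellulose. Detection used avidin/biotinylated HRP with chemiluminescence.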

The test system of a further experiment is murine cathepsin L. The settings on record: cited from earlier work.

T1 sequence (P07711 114-333): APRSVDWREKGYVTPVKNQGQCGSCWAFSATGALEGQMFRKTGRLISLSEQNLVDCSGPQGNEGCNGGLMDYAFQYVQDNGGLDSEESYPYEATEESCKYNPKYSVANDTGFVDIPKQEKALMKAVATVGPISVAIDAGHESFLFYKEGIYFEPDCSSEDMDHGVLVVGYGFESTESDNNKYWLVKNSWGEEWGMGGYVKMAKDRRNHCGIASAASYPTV
human cathepsin H, sequence (P09668 116-335 limits assumed, other chains not shown): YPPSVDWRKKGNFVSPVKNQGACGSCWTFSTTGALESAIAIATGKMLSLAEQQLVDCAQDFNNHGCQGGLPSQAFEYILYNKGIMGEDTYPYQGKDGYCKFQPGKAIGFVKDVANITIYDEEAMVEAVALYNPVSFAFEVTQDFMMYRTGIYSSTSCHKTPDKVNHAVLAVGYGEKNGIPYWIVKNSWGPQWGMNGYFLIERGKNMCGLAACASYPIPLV

On to `CC[C@H](C)[C@@H](C(=O)O[C@@H](CC(C)C)C(=O)N[C@@H](CC(C)C)C(=O)N[C@@H](C)/C=C/C(=O)N1C(=O)C=C(OC)[C@@H]1C)N(C)C` [compound 1, gallinamide A], for which the “mode of inhibition of falcipain proteases” value in experiment [1] (based on kinetic model fitting) is on record as “covalent, irreversible inhibitor”. The “inhibition of P. falciparum falcipain proteases (in words)” value in experiment [1] is on record as “potent inhibition”. Also, the mode of inhibition entry on cathepsin L [2] is on record as “irreversible”. Besides, the “Selectivity Index” value at cathepsin L [3] (0 min) worked out at 1. The “Selectivity Index” value at cathepsin L [3] (30 min) is 1. Moreover, the inhibition (commonly the share of the control response that was lost under treatment) at 3 µg/mL on cathepsin L [3] (read-out: inhibition of cathepsin L) is 97 to 99%. The “activity against cathepsin H (in words)” value at human cathepsin H was “inactive”. Further, at cathepsin L [4], the “concentration giving complete loss of DCG-04 probe labeling” value stood at 333 nM and the “concentration giving decreased DCG-04 probe labeling” value came to 111 nM. In addition, the “inhibition of murine cathepsin L (in words)” value in the experiment on murine cathepsin L was “moderate inhibition”.
